Source: ChEMBL document CHEMBL4513216, “Probing the Open Global Health Chemical Diversity Library for Multistage-Active Starting Points for Next-Generation Antimalarials” (ACS Infect Dis, 2020)

Assay: Toxicity liver stage against HepG2, at 10uM
Type: cell-based
Design: test concentration 10 uM, cell line HepG2-A16-CD81EGFP
Settings: human, HepG2-A16-CD81EGFP cells; read-out: INHIBITION
Procedure, shortened: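 Uninfected HepG2-A16-CD81EGFP cells, 3 × 10^3 per well, 1536-well, plated on prespotted compound at 10 μM final, parasite-free screening media added to match infected plates; puromycin 10 μM positive, DMSO 0.5% negative; run in parallel with 48 h PbLuc assay at 37 °C, 5% CO2; viability by CellTiter-Glo luminescence, normalized to controls.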

SMILES	cytotoxicity at 10 µM [%]
O=C1N(c2ccccc2)C[C@H]2CN(C3CCC3)CCN12	6.09
CNC(=O)[C@@H]1[C@@H](c2ccccc2)CN2CCN(Cc3cccs3)C[C@H]12	11
Cc1noc(C)c1S(=O)(=O)N1CCC(Oc2cccnn2)CC1	0.0701
COc1cccc(CC(=O)N2CCCSCC2CN2CCCC2)c1 (stereo unspecified)	-1.42
CC(C)NC(=O)N1CCC2(CC1)[C@@H]1CN(C(=O)N(C)C)C[C@@H]1C(=O)N2C	4.32
CN1C(=O)CCCC12CCCN(C(=O)c1cccc(C(F)(F)F)c1)C2 (stereo unspecified)	4.65
O=C(c1cccnc1)N1Cc2[nH]nc(COCCO)c2C1	13.3
CC(C)NC(=O)c1nc2c(s1)CCCN2c1ccccc1	4.29
CC(C)N(C)Cc1ncn2c1CN(CC(=O)N(C)C)CCC2	7.28
Cc1nn(-c2ccccc2)c(C)c1CN1CCNCC1	6.19
CCC(=O)N1CCOC(c2cc(Nc3nncs3)cc(C)n2)C1 (stereo unspecified)	5.67
CN(C)c1ncc(-c2ccncc2)c(CCNC(=O)C2CC2)n1	0.05
Cc1nc(-c2cccc(C(=O)O)c2)cc(C2CCCN(C(C)C)C2)n1 (stereo unspecified)	-7.44
COc1cccc(-c2noc(C3CCN(CC(N)=O)C3)n2)c1 (stereo unspecified)	-11.3
Cc1cc2c(=O)n3c(nc2s1)CCN(C(=O)c1scnc1C)CC3	-0.774
CNC(=O)CCc1cc(C)nc(C2CCCN2)c1 (stereo unspecified)	-8.49
CN(C)C(=O)C1CN(Cc2c[nH]cn2)CCN(C2CCOCC2)C1 (stereo unspecified)	-5.97
O=C(c1ccc[nH]1)N1CCOCC12CCCC2	12.3
Cc1ccc2c(c1C)OCC2NCc1ccc(C#N)cc1 (stereo unspecified)	25.8
c1ccc(-c2nccc(N3CCc4c(ncn4C4CC4)C3)n2)cc1	7.22
Cc1cc(NC(=O)N2CCN(c3cccs3)CC2)ccc1C(N)=O	-7.79

SMILES	cytotoxicity at 10 µM [%]
Cc1nc2cc(=O)[nH]n2c(C)c1CNC(=O)c1cnn(C(C)(C)C)c1	-4.01
CCc1nc(NS(=O)(=O)c2cc(C)cc(F)c2)no1	2.31
CCC(C)(CCO)NC(=O)c1ccon1 (stereo unspecified)	4.13
CCn1c(C)nnc1CN(C)C1CCN(CCc2cccs2)C1 (stereo unspecified)	-7.12
CCN(CC)C(=O)c1cc(Br)cc(S(=O)(=O)N2CCOCC2)c1F	-2.43
Cc1noc(COCC(=O)N2CCCCC2c2nccs2)n1 (stereo unspecified)	6.9
CC(C)OCCCNC(=O)Nc1cccc2ncccc12	2.96
CN(C)c1nc(N)nc(CSCCC(=O)Nc2ccc(F)cc2)n1	-1.33
Cc1nc(CNC(=O)NC(C)c2ccc3c(c2)OCCO3)cs1 (stereo unspecified)	-2.61
CCN1CCN(c2ccc(C(=O)NC(C)C(=O)N(C)C)cc2)CC1 (stereo unspecified)	-4.98
COc1ccc(Cl)cc1-c1cc(NC(=O)C2CNC(=O)N2)[nH]n1 (stereo unspecified)	-1.12
CC1CCN(C(=O)C2CCN(c3ccc(Cl)cc3C#N)CC2)CC1	11.8
C1CC(CN2CCOCC3(CCN(C4CCOCC4)C3)C2)CCO1 (stereo unspecified)	-3.37
Cc1cc(N2CCC(c3nccn3Cc3cscn3)CC2)ccn1	-4.72
O=C1CCc2cc(S(=O)(=O)NCc3cc4n(n3)CCNC4)ccc2N1	3.28
Cc1nn(CCC(=O)N2CCCC(OCc3cccnc3)C2)c(C)c1C (stereo unspecified)	-5.47
Cc1c(Cl)cccc1NC(=O)N1CCC2(CC1)NC(=O)CC2C(=O)O (stereo unspecified)	-1
Cc1ccc(N2CC[C@@H](NC(=O)c3cnccn3)[C@H](O)C2)nn1	-6.79
Cc1cc(NC2CCN(Cc3ccccn3)CC2)n2nc(C)c(C)c2n1	0.951
CNC(=O)[C@@H]1C[C@H](n2cc(-c3ccc(CN4CC=CC4)cc3)nn2)CN1	3.46
CC(C)(CN1CCCC1)CN1CCC(Cn2cc(C3CC3)nn2)CC1	-12.2

SMILES	cytotoxicity at 10 µM [%]
COc1cccn(CC(=O)N2CCCC3(CCOCC3)C2)c1=O	8.78
CS(=O)(=O)NCCC(=O)NCc1cccnc1-n1cnc2ccccc21	-0.0143
CC(C)c1cc(C(=O)N2CCC3(CC2)c2ccccc2[C@@H](N)[C@@H]3O)cs1	-7.34
O=C(O)c1cccnc1CN1CCCCC1CCc1cccc(O)c1 (stereo unspecified)	-1.84
CCCc1nnc(N2CCN(Cc3ccccc3OC)CC2)o1	-12
O=C(NCCn1cccc1)C1CCC(=O)N(C2CCCC2)C1 (stereo unspecified)	0.622
COc1cccc(C(=O)N2CCN(C(=O)CCCn3ccnc3)CC2)c1	3.82
CCCSCC(=O)N1CCC2(CC1)CC(c1ccccc1)CN(C)C2 (stereo unspecified)	-7.29
CN(C)c1ncccc1CNC(=O)NCc1cccs1	-4.87
CCCOc1ncccc1CNc1nnc(C)c(C)c1C#N	-14.3
Cc1nnc(CN(C)C2CCN(Cc3nnc(C4CCC4)o3)C2)n1C (stereo unspecified)	-8.15
O=C(CCc1ccsc1)N1CCCC(n2cncn2)C1 (stereo unspecified)	-9.47
COCc1ccccc1C(=O)N1CCCC(c2cc(C)[nH]n2)C1 (stereo unspecified)	-23.2
Cc1nc(C)n(C2CCCN(C(=O)c3csc(CC(C)C)n3)C2)n1 (stereo unspecified)	-17.3
CCCc1noc(CN2CCCC2c2noc(C3CC3)n2)n1 (stereo unspecified)	-13
COc1c(CNC2CCc3cc(F)ccc32)c(C(C)C)nn1C (stereo unspecified)	1.16
CCOc1ncccc1NC(=O)NC1CCN(C(=O)C2CC2)CC1	-13.6
O=C(NCc1nnc2n1CCCCC2)N1CCc2ccccc2C1	4.66
CC(NC(=O)NCCCOc1ccccc1F)c1nncn1C (stereo unspecified)	-8.77
CC(=O)Nc1nc(C(=O)N2CCC(Nc3cccnn3)CC2)cs1	-4.67
c1ccc(-c2nc(CN3CCn4c(nnc4C4CC4)C3)cs2)cc1	-3.92

SMILES	cytotoxicity at 10 µM [%]
Cc1cccc(-c2noc(CN3CCC(N4CCNC4=O)CC3)n2)c1	5.34
CCN(Cc1ccc2c(c1)OCO2)Cc1nc(C)no1	-6.49
CCN(Cc1cccc2c1OCO2)C(=O)C(C)c1cccnc1 (stereo unspecified)	-4.84
Cc1ncc(CN(C)CC2CCCN2c2cccnn2)s1 (stereo unspecified)	4.19
COCCN1C(=O)CCC12CCC(NCc1cccc(C)n1)CC2 (stereo unspecified)	9.4
O=C(O)c1cc2c(nc1-c1ccsc1)CCN(C(=O)C1CC1)CC2	14.4
CCO[C@@H]1CC[C@H]2[C@H]1OCCN2CCOCc1ccccc1	-111
C1CC(CN2CCO[C@H]3[C@H](OCC4CC4)CC[C@@H]32)CCO1	-13.3
COc1cccc(CN2CCC3(CC2)CCN(c2ncc(F)cn2)C3)c1	1.42
O=S1(=O)NCC2(CCNCC2)COc2ccccc21	-2.75
Cc1cnc(N2C[C@@H]3[C@@H](C2)OCC(=O)N3CC(C)C)nc1	-0.173
CCC(=O)N1CCC2(CCC(N3CCCC3)c3ccccc32)CC1 (stereo unspecified)	-6.23
O=C(c1ccc2ccc(N3CCN(CC4CC4)CC3)n2c1)N1CCCO1	9.81
CCc1cnc(N2C[C@H](OCc3csc(C)n3)[C@H]3COC[C@H]32)nc1	-2.51
Cc1ccc(CN2C[C@@H]3CN(c4ncccn4)C[C@@H]3C2)cc1	-2.02
Cc1noc(C)c1CN1CCC2(CC1)C(c1cnn(C)c1)CC(=O)N2C (stereo unspecified)	-106
CCN1CCn2c(C)cnc2C12CCN(C(=O)NCC(C)C)CC2	-1.07
NCc1cc(-c2ccccc2)n2nccc2n1	-14.7
